Measurements: ChEMBL document CHEMBL4373737, “New thiazole-2(3H)-thiones containing 4-(3,4,5-trimethoxyphenyl) moiety as anticancer agents” (Eur J Med Chem, 2020)
Activity calls are given as the source filed them. No cut-off for these calls is given here.

Columns and labels:
[1] = system: A549; experiment: Cytotoxicity against human A549 cells assessed as reduction in cell viability after 48 hrs by MTT assay; format: functional, cell-based; conditions: A549, 48 h
Outline: (§1)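 MTT viability assay. Stocks in DMSO were diluted into culture medium to final 1, 5, 10, 50 and 100 µg/mL, with DMSO below 1%. A549, MCF-7, SKOV3 and normal mouse fibroblast L929 were used, with etoposide as reference. Values are means of three experiments. L929 was also tested up to 200 µg/mL alongside cisplatin 50 µg/mL.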

[2] = system: MCF7; experiment: Cytotoxicity against human MCF7 cells assessed as reduction in cell viability after 48 hrs by MTT assay; format: functional, cell-based; conditions: MCF7, 48 h; outline: as §1
[3] = system: SK-OV-3; experiment: Cytotoxicity against human SKOV3 cells assessed as reduction in cell viability after 48 hrs by MTT assay; format: functional, cell-based; conditions: SK-OV-3, 48 h; outline: as §1
[4] = system: MCF7; experiment: Cell cycle arrest in human MCF7 cells assessed as accumulation at sub-G1 phase at 12 ug/ml after 48 hrs by RNase A/propidium iodide staining based FACScalibur flow cytometry (reference value: 0.66 %); format: functional
Outline: (§2)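 MCF-7 seeded at 25×10^4 cells/well, treated 24 h later with 12 µg/mL for 48 h; untreated control. Cells washed in cold PBS, fixed in 70% ethanol ≥3 h, RNase A 1 h at room temperature, then propidium iodide. Phase distribution (sub-G1, G1, S, G2/M) read by flow cytometry.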

[5] = system: L929; experiment: Cytotoxicity against mouse L929 cells assessed as […] cell viability after 48 hrs by MTT assay; format: cell-based; conditions: L929, 48 h; outline: as §1
[6] = Hemolytic activity in human erythrocytes at 10 ug/ml after 1 hr relative to control; format: ADME, cell-based, Erythrocyte; conditions: read-out: Activity
Outline: (§3)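 Human erythrocytes; DMSO stock added 1:20 to diluted cells to give final 1, 5 and 10 µg/mL. DMSO served as negative control and Triton X-100 (2% v/v) as positive (100%) control. Percent hemolysis measured in three repeats, mean ± SD.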

[7] = system: L929; experiment: Genotoxicity in mouse L929 cells assessed as induction of DNA damage at 10 ug/ml incubated for 1 hr by alkaline comet assay; format: toxicity, cell-based; conditions: l929, 1 h
Outline: (§4)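 Alkaline comet assay in L929 seeded at 250000 cells/well and exposed for 1 h to 10 µg/mL; etoposide 0.5 µg/mL served as positive control and untreated cells as negative. Cells were embedded in low-melt agarose and lysed 1 h at 4 °C (2.5 M NaCl, 100 mM EDTA, 10 mM Tris, pH 10, 10% DMSO, 1% Triton X-100). DNA unwound 40 min at pH>13, electrophoresed 25 V/300 mA 20 min, neutralized, stained with ethidium bromide. Tail length, % tail DNA and tail moment scored; mean ± SEM.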

[8] = (§5) Inhibition of sheep brain tubulin polymerization incubated for 15 mins in presence of GTP by turbidimetric method; design: species or system Ovis aries
Outline: (§6)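 Tubulin purified from sheep brain by three polymerization/depolymerization cycles. It was preincubated 15 min on ice with 0.5, 2, 10 or 20 µg/mL, then polymerization started with 1 mM GTP at 37 °C and followed by turbidity at 350 nm. IC50 was taken from area under the curve, with untreated control set as 100% polymerization. Colchicine served as reference.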

[9] = organism: Ovis aries; experiment: as §5; outline: as §6
[10] = organism: Ovis aries; experiment: Inhibition of colchicine binding to sheep brain tubulin assessed as decrease in fluorescence of colchicine-tubulin complex at 1 to 5 uM by fluorescence based assay
Outline: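 Purified tubulin (0.25 µM) incubated 1 h at 37 °C with colchicine 0.1, 0.25, 0.5 or 1 µM, then test compound at final 1 or 5 µM. Fluorescence read at ex 360/em 430 nm, corrected for compound background, expressed as F/F0; n=3.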

[11] = system: MCF7; experiment: Cell cycle arrest in human MCF7 cells assessed as accumulation at G1 phase at 12 ug/ml after 48 hrs by RNase A/propidium iodide staining based FACScalibur flow cytometry (reference value: 44.45 %); format: functional; outline: as §2
[12] = system: MCF7; experiment: Cell cycle arrest in human MCF7 cells assessed as accumulation at S phase at 12 ug/ml after 48 hrs by RNase A/propidium iodide staining based FACScalibur flow cytometry (reference value: 38.2 %); format: functional; outline: as §2
[13] = system: MCF7; experiment: Cell cycle arrest in human MCF7 cells assessed as accumulation at G2/M phase at 12 ug/ml after 48 hrs by RNase A/propidium iodide staining based FACScalibur flow cytometry (reference value: 16.69 %); format: functional; outline: as §2
[14] = system: SK-OV-3; experiment: Induction of apoptosis in human SKOV3 cells assessed as viable cells at 2 ug/ml after 48 hrs by AnnexinV-FITC/propidium iodide staining based FACScan flow cytometry analysis relative to control; format: functional; conditions: SK-OV-3, 48 h, read-out: Activity
Outline: (§7)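 SKOV3 seeded at 1×10^6 cells/well for 24 h, then given fresh medium containing 2 or 4 µg/mL for 48 h. Cells harvested by trypsinization, PBS-washed, stained with Annexin-V-FITC 15 min at room temperature, then PI 10 min. Flow cytometry with 488 nm excitation; quadrants were necrotic, late apoptotic, viable and early apoptotic.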

[15] = system: SK-OV-3; experiment: Induction of apoptosis in human SKOV3 cells assessed as early apoptotic cells at 2 ug/ml after 48 hrs by AnnexinV-FITC/propidium iodide staining based FACScan flow cytometry analysis relative to control; format: functional; outline: as §7
[16] = system: SK-OV-3; experiment: Induction of apoptosis in human SKOV3 cells assessed as late apoptotic cells at 2 ug/ml after 48 hrs by AnnexinV-FITC/propidium iodide staining based FACScan flow cytometry analysis relative to control; format: functional; outline: as §7
[17] = system: SK-OV-3; experiment: Induction of apoptosis in human SKOV3 cells assessed as necrotic cells at 2 ug/ml after 48 hrs by AnnexinV-FITC/propidium iodide staining based FACScan flow cytometry analysis relative to control; format: functional; outline: as §7
[18] = system: SK-OV-3; experiment: Induction of apoptosis in human SKOV3 cells assessed as viable cells at 4 ug/ml after 48 hrs by AnnexinV-FITC/propidium iodide staining based FACScan flow cytometry analysis relative to control; format: functional; conditions: SK-OV-3, 48 h, read-out: Activity; outline: as §7
[19] = system: SK-OV-3; experiment: Induction of apoptosis in human SKOV3 cells assessed as early apoptotic cells at 4 ug/ml after 48 hrs by AnnexinV-FITC/propidium iodide staining based FACScan flow cytometry analysis relative to control; format: functional; outline: as §7
[20] = system: SK-OV-3; experiment: Induction of apoptosis in human SKOV3 cells assessed as late apoptotic cells at 4 ug/ml after 48 hrs by AnnexinV-FITC/propidium iodide staining based FACScan flow cytometry analysis relative to control; format: functional; outline: as §7
[21] = system: SK-OV-3; experiment: Induction of apoptosis in human SKOV3 cells assessed as necrotic cells at 4 ug/ml after 48 hrs by AnnexinV-FITC/propidium iodide staining based FACScan flow cytometry analysis relative to control; format: functional; outline: as §7
[22] = system: L929; experiment: Genotoxicity in mouse L929 cells assessed as induction of DNA damage at 0.5 ug/ml incubated for 1 hr by alkaline comet assay; format: toxicity, cell-based; conditions: l929, 1 h; outline: as §4
[23] = system: B16; experiment: Cytotoxicity against mouse B16 cells assessed as reduction in cell growth; format: functional, cell-based
[24] = system: HCT-116; experiment: Cytotoxicity against human HCT116 cells assessed as reduction in cell growth; format: functional, cell-based
[25] = system: MCF7; experiment: Cytotoxicity against human MCF7 cells assessed as reduction in cell growth; format: functional, cell-based
[26] = system: A549; experiment: Cytotoxicity against human A549 cells assessed as reduction in cell growth; format: functional, cell-based
[27] = system: PC-3; experiment: Cytotoxicity against human PC3 cells assessed as reduction in cell growth; format: functional, cell-based
[28] = system: Erythrocyte; experiment: Hemolytic activity in human erythrocytes at 1 to 5 ug/ml after 1 hr; format: ADME, cell-based; outline: as §3

Structure (SMILES)	IC50 [1] [µM]	IC50 [2]	IC50 [3] [µM]	also measured
COc1cc(-c2csc(=S)n2C)cc(OC)c1OC	17.5	27.7 µM	23.4	–
COc1cc(-c2csc(=S)n2Cc2ccccc2Cl)cc(OC)c1OC	13.8	2.8 µM	13.5	Activity [4]: 14.74%; IC50 [5]: > 200 µg/mL; hemolysis at 1 h, 10 ug/ml [6]: < 25%; Activity [7]: Non-Toxic; IC50 [8]: 5.14 µg/mL; inhibition [9]: Dose-dependent effect; inhibition [10]: Active; Activity [11]: 78.02%; Activity [12]: 7.17%; Activity [13]: 0.07%; viability at 2 µg/mL [14]: 68.9%; Activity [15]: 3.06%; Activity [16]: 15.49%; Activity [17]: 12.57%; viability at 4 µg/mL [18]: 58.9%; Activity [19]: 7.6%; Activity [20]: 19.81%; Activity [21]: 13.72%
COc1cc([C@@H]2c3cc4c(cc3[C@@H](O[C@@H]3O[C@@H]5CO[C@@H](C)O[C@H]5[C@H](O)[C@H]3O)[C@H]3COC(=O)[C@H]23)OCO4)cc(OC)c1O [ETOPOSIDE]	6	5.7 µM	9.2	Activity [22]: Toxic
COc1ccc(-c2coc(=O)n2-c2cc(OC)c(OC)c(OC)c2)cc1N	–	–	–	IC50 [23]: 0.0011 to 0.0043 µM; IC50 [24]: 0.0011 to 0.0043 µM; IC50 [25]: 0.0011 to 0.0043 µM; IC50 [26]: 0.0011 to 0.0043 µM; IC50 [27]: 0.0011 to 0.0043 µM
COc1cc(-c2csc(=S)n2Cc2ccccc2)cc(OC)c1OC	12.1	13.9 µM	17.5	–
COc1cc(-c2csc(=S)n2Cc2ccc(F)cc2)cc(OC)c1OC	15.8	10 µM	18.6	–
COc1cc(C2(O)CSC(=S)N2Cc2ccccc2)cc(OC)c1OC (stereo not given)	12.8	13.4 µM	13.8	–
COc1cc(C2(O)CSC(=S)N2C)cc(OC)c1OC (stereo not given)	10.2	26.1 µM	13.4	–
COc1cc(-c2csc(=S)n2Cc2ccc(Cl)cc2)cc(OC)c1OC	6.7	5.9 µM	18.1	Activity [4]: 17.28%; IC50 [5]: > 200 µg/mL; hemolysis at 1 h, 10 ug/ml [6]: < 25%; Activity [28]: Non-Toxic; Activity [7]: Toxic; IC50 [8]: 9.97 µg/mL; inhibition [9]: Dose-dependent effect; Activity [11]: 54.57%; Activity [12]: 22.43%; Activity [13]: 5.72%; viability at 2 µg/mL [14]: 64.1%; Activity [15]: 6.2%; Activity [16]: 13.55%; Activity [17]: 16.12%; viability at 4 µg/mL [18]: 64.1%; Activity [19]: 6.2%; Activity [20]: 15.49%; Activity [21]: 19.9%
COc1cc(C2(O)CSC(=S)N2Cc2ccc(Cl)cc2)cc(OC)c1OC (stereo not given)	11.6	18.8 µM	18.1	–
COc1cc(C2(O)CSC(=S)N2Cc2ccccc2Cl)cc(OC)c1OC (stereo not given)	14.6	12.3 µM	12.1	–
COc1cc(-c2csc(=S)n2-c2ccc(Cl)cc2)cc(OC)c1OC	15.4	16.9 µM	17.7	–
COc1cc(-n2c(-c3ccc(Cl)cc3)csc2=S)cc(OC)c1OC	–	> 100 µg/mL	–	–
COc1cc(-c2csc(=S)n2-c2ccc(Cl)c(Cl)c2)cc(OC)c1OC	12.1	9.6 µM	17.9	–
COc1cc(C2(O)CSC(=S)N2Cc2ccc(F)cc2)cc(OC)c1OC (stereo not given)	21.4	12 µM	12.4	–
COc1cc(-c2csc(=S)n2Cc2ccc(O)cc2)cc(OC)c1OC	15.6	22 µM	18.7	–
